Source: ChEMBL document CHEMBL5303300, “EUbOPEN Chemogenomics Library - Multiplex” (2023)
Where “and” joins values, the source holds several entries; their conditions need not be identical. Equal values may be shown once.

Tests used:
HEK-293T = experiment: Multiplex assay against HEK293T; format: toxicity, cell-based; conditions: human, number of replicates 2
In short: (§1)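 At seeding, live cells were stained with Hoechst33342, BioTracker Green Microtubule Cytoskeleton Dye, MitoTracker Red and Annexin V Alexa Fluor 680. After compound addition they were imaged on a CQ1 microscope at 37°C and 5% CO2, and CellPathfinder machine-learning gating sorted them into Hoechst high-intensity objects or normal cells, with normal cells further split into healthy, pyknosed or fragmented nuclei and pyknosed cells into mitotic or apoptotic. Tubulin, mitochondrial-mass and membrane-permeability phenotypes are given as per cents of cells with healthy nuclei.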

U2OS = experiment: Multiplex assay against U2OS; format: toxicity, cell-based; conditions: human, number of replicates 2; in short: as §1
[1] = 12 h, 1 µM, compound concentration 1 uM
[2] = 12 h, 10 µM, compound concentration 10 uM
[3] = 24 h, 1 µM, compound concentration 1 uM
[4] = 24 h, 10 µM, compound concentration 10 uM
[5] = 48 h, 1 µM, compound concentration 1 uM
[6] = 48 h, 10 µM, compound concentration 10 uM

`Cn1cc(-c2ccc(N(C(=O)NCc3ccccc3)[C@H]3CC[C@H](Nc4ccc(C#N)cn4)CC3)cc2)ccc1=O` was tested, and the “Population Apoptotic (%)” value (HEK-293T; [1]) was 40% and 44%, the “Population Fragmented Nuclei (%)” value (HEK-293T; [1]) was 3% and 2% and the “Population Healthy Nuclei (%)” value (HEK-293T; [1]) was 83% and 84%. The “Population Hoechst High Intensity Objects (%)” value (HEK-293T; [1]) was 5%, the “Population Membrane Permeable-Phenotype (%)” value (HEK-293T; [1]) was 2% and 3% and the “Population Mitochondria Different-Phenotype (%)” value (HEK-293T; [1]) was 19% and 9%. For the same compound, the “Population Mitotic Cells (%)” value (HEK-293T; [1]) was 59% and 55%, the “Population Normal (%)” value (HEK-293T; [1]) was 94% and the “Population Pyknosed Nuclei (%)” value (HEK-293T; [1]) was 12%. The “Population Tubulin-Different-Phenotype (%)” value (HEK-293T; [1]) was 52% and 40%, the “Total Cell Count” value (HEK-293T; [1]) was 571 and 680 and the “Population Apoptotic (%)” value (HEK-293T; [2]) was 52% and 47%. For the same compound, the “Population Fragmented Nuclei (%)” value (HEK-293T; [2]) was 12% and 6%, the “Population Healthy Nuclei (%)” value (HEK-293T; [2]) was 71% and 78% and the “Population Hoechst High Intensity Objects (%)” value (HEK-293T; [2]) was 8% and 10%. The “Population Membrane Permeable-Phenotype (%)” value (HEK-293T; [2]) was 8% and 3%, the “Population Mitochondria Different-Phenotype (%)” value (HEK-293T; [2]) was 54% and 57% and the “Population Mitotic Cells (%)” value (HEK-293T; [2]) was 47% and 52%. For the same compound, the “Population Normal (%)” value (HEK-293T; [2]) was 91% and 89%, the “Population Pyknosed Nuclei (%)” value (HEK-293T; [2]) was 16% and 15% and the “Population Tubulin-Different-Phenotype (%)” value (HEK-293T; [2]) was 92% and 93%. The “Total Cell Count” value (HEK-293T; [2]) was 474 and 388, the “Population Apoptotic (%)” value (HEK-293T; [3]) was 35% and 31% and the “Population Fragmented Nuclei (%)” value (HEK-293T; [3]) was 5% and 4%. The “Population Healthy Nuclei (%)” value (HEK-293T; [3]) was 86%, the “Population Hoechst High Intensity Objects (%)” value (HEK-293T; [3]) was 8% and 6% and the “Population Membrane Permeable-Phenotype (%)” value (HEK-293T; [3]) was 2% and 5%. The “Population Mitochondria Different-Phenotype (%)” value (HEK-293T; [3]) was 5% and 4%, the “Population Mitotic Cells (%)” value (HEK-293T; [3]) was 65% and 68% and the “Population Normal (%)” value (HEK-293T; [3]) was 91% and 93%. The “Population Pyknosed Nuclei (%)” value (HEK-293T; [3]) was 7% and 8%, the “Population Tubulin-Different-Phenotype (%)” value (HEK-293T; [3]) was 33% and 30% and the “Total Cell Count” value (HEK-293T; [3]) was 908 and 972. The “Population Apoptotic (%)” value (HEK-293T; [4]) was 55% and 37%, the “Population Fragmented Nuclei (%)” value (HEK-293T; [4]) was 4% and 9% and the “Population Healthy Nuclei (%)” value (HEK-293T; [4]) was 86% and 77%. For the same compound, the “Population Hoechst High Intensity Objects (%)” value (HEK-293T; [4]) was 12% and 11%, the “Population Membrane Permeable-Phenotype (%)” value (HEK-293T; [4]) was 3% and 7% and the “Population Mitochondria Different-Phenotype (%)” value (HEK-293T; [4]) was 42% and 52%. For the same compound, the “Population Mitotic Cells (%)” value (HEK-293T; [4]) was 44% and 62%, the “Population Normal (%)” value (HEK-293T; [4]) was 87% and 88% and the “Population Pyknosed Nuclei (%)” value (HEK-293T; [4]) was 9% and 12%. The “Population Tubulin-Different-Phenotype (%)” value (HEK-293T; [4]) was 91% and 90%, the “Total Cell Count” value (HEK-293T; [4]) was 478 and 532 and the “Population Apoptotic (%)” value (HEK-293T; [5]) was 9% and 8%. For the same compound, the “Population Fragmented Nuclei (%)” value (HEK-293T; [5]) was 10% and 11%, the “Population Healthy Nuclei (%)” value (HEK-293T; [5]) was 85% and the “Population Hoechst High Intensity Objects (%)” value (HEK-293T; [5]) was 9%. For the same compound, the “Population Membrane Permeable-Phenotype (%)” value (HEK-293T; [5]) was 6%, the “Population Mitochondria Different-Phenotype (%)” value (HEK-293T; [5]) was 1% and 0% and the “Population Mitotic Cells (%)” value (HEK-293T; [5]) was 90% and 91%. The “Population Normal (%)” value (HEK-293T; [5]) was 90%, the “Population Pyknosed Nuclei (%)” value (HEK-293T; [5]) was 3% and the “Population Tubulin-Different-Phenotype (%)” value (HEK-293T; [5]) was 14% and 16%. The “Total Cell Count” value (HEK-293T; [5]) was 2214 and 2329, the “Population Apoptotic (%)” value (HEK-293T; [6]) was 43% and 56% and the “Population Fragmented Nuclei (%)” value (HEK-293T; [6]) was 7% and 3%. For the same compound, the “Population Healthy Nuclei (%)” value (HEK-293T; [6]) was 79% and 86%, the “Population Hoechst High Intensity Objects (%)” value (HEK-293T; [6]) was 10% and 13% and the “Population Membrane Permeable-Phenotype (%)” value (HEK-293T; [6]) was 5% and 2%. For the same compound, the “Population Mitochondria Different-Phenotype (%)” value (HEK-293T; [6]) was 39% and 30%, the “Population Mitotic Cells (%)” value (HEK-293T; [6]) was 56% and 43% and the “Population Normal (%)” value (HEK-293T; [6]) was 89% and 86%. The “Population Pyknosed Nuclei (%)” value (HEK-293T; [6]) was 12% and 9%, the “Population Tubulin-Different-Phenotype (%)” value (HEK-293T; [6]) was 74% and 66% and the “Total Cell Count” value (HEK-293T; [6]) was 578 and 533. For the same compound, the “Population Apoptotic (%)” value (U2OS; [1]) was 50% and 60%, the “Population Healthy Nuclei (%)” value (U2OS; [1]) was 48% and 86% and the “Population Hoechst High Intensity Objects (%)” value (U2OS; [1]) was 0%. The “Population Membrane Permeable-Phenotype (%)” value (U2OS; [1]) was 0% and 3%, the “Population Mitochondria Different-Phenotype (%)” value (U2OS; [1]) was 5% and 3% and the “Population Mitotic Cells (%)” value (U2OS; [1]) was 50% and 39%. The “Population Normal (%)” value (U2OS; [1]) was 100%, the “Population Pyknosed Nuclei (%)” value (U2OS; [1]) was 14% and 12% and the “Population Tubulin-Different-Phenotype (%)” value (U2OS; [1]) was 55% and 75%. For the same compound, the “Population Apoptotic (%)” value (U2OS; [2]) was 93% and 59%, the “Population Fragmented Nuclei (%)” value (U2OS; [2]) was 16% and 12% and the “Population Healthy Nuclei (%)” value (U2OS; [2]) was 41% and 57%. For the same compound, the “Population Hoechst High Intensity Objects (%)” value (U2OS; [2]) was 0%, the “Population Membrane Permeable-Phenotype (%)” value (U2OS; [2]) was 20% and 21% and the “Population Mitochondria Different-Phenotype (%)” value (U2OS; [2]) was 33% and 16%. The “Population Normal (%)” value (U2OS; [2]) was 100% and 99%, the “Population Pyknosed Nuclei (%)” value (U2OS; [2]) was 41% and 30% and the “Population Tubulin-Different-Phenotype (%)” value (U2OS; [2]) was 40% and 48%. The “Population Apoptotic (%)” value (U2OS; [3]) was 66% and 60%, the “Population Healthy Nuclei (%)” value (U2OS; [3]) was 40% and 87% and the “Population Hoechst High Intensity Objects (%)” value (U2OS; [3]) was 0%. For the same compound, the “Population Membrane Permeable-Phenotype (%)” value (U2OS; [3]) was 0% and 3%, the “Population Mitochondria Different-Phenotype (%)” value (U2OS; [3]) was 0% and 1% and the “Population Mitotic Cells (%)” value (U2OS; [3]) was 33% and 40%. The “Population Normal (%)” value (U2OS; [3]) was 100% and 99%, the “Population Pyknosed Nuclei (%)” value (U2OS; [3]) was 19% and 9% and the “Population Tubulin-Different-Phenotype (%)” value (U2OS; [3]) was 63% and 79%. For the same compound, the “Population Apoptotic (%)” value (U2OS; [4]) was 90% and 75%.
